Experiments:
[1] = molecular target: Serine/threonine-protein kinase RIO2 (Homo sapiens) (UniProt Q9BVS4); test: Inhibition of RIOK2 (unknown origin) assessed as residual activity at 1 uM by Kinomescan assay relative to staurosporine
[2] = molecular target: T1, Bone morphogenetic protein receptor type-2 (Homo sapiens) (UniProt Q13873); test: Inhibition of BMPR2 (unknown origin) assessed as residual activity at 1 uM by Kinomescan assay relative to staurosporine
T1 sequence (whole entry): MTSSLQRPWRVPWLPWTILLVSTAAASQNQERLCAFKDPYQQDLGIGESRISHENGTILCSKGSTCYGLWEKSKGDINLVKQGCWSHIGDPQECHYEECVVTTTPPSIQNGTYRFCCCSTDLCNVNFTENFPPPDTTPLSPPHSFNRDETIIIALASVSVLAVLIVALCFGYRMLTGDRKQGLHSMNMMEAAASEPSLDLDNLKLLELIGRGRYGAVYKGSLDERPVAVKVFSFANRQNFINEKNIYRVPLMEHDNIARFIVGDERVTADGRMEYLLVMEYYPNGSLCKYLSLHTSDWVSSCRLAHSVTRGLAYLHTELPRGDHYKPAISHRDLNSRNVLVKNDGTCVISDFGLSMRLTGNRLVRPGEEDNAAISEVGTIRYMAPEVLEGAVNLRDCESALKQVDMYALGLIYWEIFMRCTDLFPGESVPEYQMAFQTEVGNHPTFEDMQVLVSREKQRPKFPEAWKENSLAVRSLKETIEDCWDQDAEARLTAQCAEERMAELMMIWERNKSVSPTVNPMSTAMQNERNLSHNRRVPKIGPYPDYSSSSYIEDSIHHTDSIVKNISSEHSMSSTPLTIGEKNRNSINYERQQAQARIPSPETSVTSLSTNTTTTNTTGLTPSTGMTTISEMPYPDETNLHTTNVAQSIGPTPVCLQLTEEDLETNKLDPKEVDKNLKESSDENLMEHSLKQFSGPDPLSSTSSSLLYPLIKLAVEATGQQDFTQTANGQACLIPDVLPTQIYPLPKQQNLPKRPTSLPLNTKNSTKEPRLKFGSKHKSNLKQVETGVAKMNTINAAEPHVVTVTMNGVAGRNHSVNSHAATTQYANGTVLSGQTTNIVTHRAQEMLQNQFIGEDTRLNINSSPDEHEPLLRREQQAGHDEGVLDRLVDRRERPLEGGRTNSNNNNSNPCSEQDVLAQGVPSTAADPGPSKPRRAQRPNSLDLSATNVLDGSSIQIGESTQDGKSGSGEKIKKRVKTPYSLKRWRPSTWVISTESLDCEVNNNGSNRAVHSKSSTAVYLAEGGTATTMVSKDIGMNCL

[3] = molecular target: T2, Glycogen synthase kinase-3 beta (Homo sapiens, UniProt P49841); test: Inhibition of N-terminal NanoLuc-fused full length lysed GSK3B (unknown origin) transfected in HEK293T cells incubated for 2 hrs in presence of tracer K8 by NanoBRET assay; type: cell-based
Outline: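 GSK3B NanoBRET run in the lysed mode, with cells permeabilized by digitonin to bypass compound cell penetration. EC50 values were derived from tracer displacement.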
Target sequence in this assay (P49841 whole entry, the tested form may be a part): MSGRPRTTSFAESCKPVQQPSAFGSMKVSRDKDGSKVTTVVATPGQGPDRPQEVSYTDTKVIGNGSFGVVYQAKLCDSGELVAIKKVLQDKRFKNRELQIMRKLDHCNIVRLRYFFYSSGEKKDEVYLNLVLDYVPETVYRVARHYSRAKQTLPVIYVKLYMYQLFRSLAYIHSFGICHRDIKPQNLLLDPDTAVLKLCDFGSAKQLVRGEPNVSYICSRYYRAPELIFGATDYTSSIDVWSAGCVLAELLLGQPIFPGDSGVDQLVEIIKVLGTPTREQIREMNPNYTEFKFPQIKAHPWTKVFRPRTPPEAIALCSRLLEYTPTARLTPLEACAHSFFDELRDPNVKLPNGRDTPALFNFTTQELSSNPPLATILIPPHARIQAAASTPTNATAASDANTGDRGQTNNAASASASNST

[4] = molecular target: Vascular endothelial growth factor receptor 1 (Homo sapiens) (UniProt P17948); test: Inhibition of recombinant FLT1 (unknown origin) at 10 uM by DSF assay relative to staurosporine
Outline: (§1)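 Differential scanning fluorimetry on an in-house panel of 90 recombinant kinases. Stabilization is read as the shift in melting temperature (ΔTm) relative to ligand-free protein. Staurosporine served as the positive control, and binding was also compared against its ΔTm.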

[5] = molecular target: T2, Glycogen synthase kinase-3 beta; test: Inhibition of N-terminal NanoLuc-fused full length intact GSK3B (unknown origin) transfected in HEK293T cells incubated for 2 hrs in presence of tracer K8 by NanoBRET assay; type: cell-based
Outline: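 Cellular target engagement by NanoBRET in intact cells expressing NanoLuc-fused GSK3A or GSK3B, with EC50 values derived from tracer displacement.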
Target sequence in this assay (P49841 whole entry, the tested form may be a part): as above

[6] = molecular target: T3, Tyrosine-protein kinase Mer (Homo sapiens) (UniProt Q12866); test: Inhibition of recombinant MERTK (unknown origin) at 10 uM by DSF assay relative to staurosporine; outline: as §1
T3 sequence (whole entry): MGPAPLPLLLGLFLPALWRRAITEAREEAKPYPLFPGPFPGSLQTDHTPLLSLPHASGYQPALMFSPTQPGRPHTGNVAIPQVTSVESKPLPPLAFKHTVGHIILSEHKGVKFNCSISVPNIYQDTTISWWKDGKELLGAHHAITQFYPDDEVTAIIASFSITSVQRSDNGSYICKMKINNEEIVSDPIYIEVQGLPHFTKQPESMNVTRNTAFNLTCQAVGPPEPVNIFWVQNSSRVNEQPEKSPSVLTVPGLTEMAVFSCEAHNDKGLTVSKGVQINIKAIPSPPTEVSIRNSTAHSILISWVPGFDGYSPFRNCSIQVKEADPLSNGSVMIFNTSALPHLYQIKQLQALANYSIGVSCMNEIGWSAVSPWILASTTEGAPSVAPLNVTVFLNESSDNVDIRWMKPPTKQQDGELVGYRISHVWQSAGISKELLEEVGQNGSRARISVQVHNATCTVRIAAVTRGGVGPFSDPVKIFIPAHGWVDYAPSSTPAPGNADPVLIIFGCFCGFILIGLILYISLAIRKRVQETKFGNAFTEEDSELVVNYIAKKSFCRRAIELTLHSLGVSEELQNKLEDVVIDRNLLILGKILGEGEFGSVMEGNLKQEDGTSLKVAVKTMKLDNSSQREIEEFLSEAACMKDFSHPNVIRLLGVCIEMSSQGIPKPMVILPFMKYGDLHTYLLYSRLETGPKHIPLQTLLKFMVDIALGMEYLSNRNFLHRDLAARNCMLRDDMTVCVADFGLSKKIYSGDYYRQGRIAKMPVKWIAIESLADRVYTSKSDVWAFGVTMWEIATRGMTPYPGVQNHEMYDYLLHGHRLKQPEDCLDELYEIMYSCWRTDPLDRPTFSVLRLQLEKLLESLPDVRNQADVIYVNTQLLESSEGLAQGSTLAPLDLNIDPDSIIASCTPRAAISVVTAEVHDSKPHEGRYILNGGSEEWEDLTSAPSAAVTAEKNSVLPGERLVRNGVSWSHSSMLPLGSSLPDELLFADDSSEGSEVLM

[7] = molecular target: Cyclin-dependent kinase 2 (Homo sapiens) (UniProt P24941); test: Inhibition of recombinant CDK2 (unknown origin) at 10 uM by DSF assay relative to staurosporine; outline: as §1
[8] = molecular target: T3, Tyrosine-protein kinase Mer (Homo sapiens); test: Binding affinity to recombinant MERTK (unknown origin) assessed as change in melting temperature at 10 uM by DSF assay; outline: as §1
[9] = molecular target: T2, Glycogen synthase kinase-3 beta; test: Binding affinity to recombinant GSK3B (unknown origin) assessed as change in melting temperature at 10 uM by DSF assay; outline: as §1
Target sequence in this assay (P49841 whole entry, looked up, the tested form may be a part): as the sequence (P49841 whole entry, the tested form may be a part) above

[10] = molecular target: T4, Bone morphogenetic protein receptor type-2 (Homo sapiens, UniProt Q13873); test: Inhibition of BMPR2 (174 to end residues) (unknown origin) using MBP as substrate incubated for 60 mins in presence of ATP by ADP Glo assay
T4 sequence (Q13873 whole entry): T1 sequence (whole entry)
Outline: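 Enzymatic inhibition of the BMPR2 kinase was read out by ADP-Glo detection of ADP formed, and IC50 values were derived from concentration–response data.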

Chain of Serine/threonine-protein kinase RIO2 (Homo sapiens) (Q9BVS4 whole entry, looked up): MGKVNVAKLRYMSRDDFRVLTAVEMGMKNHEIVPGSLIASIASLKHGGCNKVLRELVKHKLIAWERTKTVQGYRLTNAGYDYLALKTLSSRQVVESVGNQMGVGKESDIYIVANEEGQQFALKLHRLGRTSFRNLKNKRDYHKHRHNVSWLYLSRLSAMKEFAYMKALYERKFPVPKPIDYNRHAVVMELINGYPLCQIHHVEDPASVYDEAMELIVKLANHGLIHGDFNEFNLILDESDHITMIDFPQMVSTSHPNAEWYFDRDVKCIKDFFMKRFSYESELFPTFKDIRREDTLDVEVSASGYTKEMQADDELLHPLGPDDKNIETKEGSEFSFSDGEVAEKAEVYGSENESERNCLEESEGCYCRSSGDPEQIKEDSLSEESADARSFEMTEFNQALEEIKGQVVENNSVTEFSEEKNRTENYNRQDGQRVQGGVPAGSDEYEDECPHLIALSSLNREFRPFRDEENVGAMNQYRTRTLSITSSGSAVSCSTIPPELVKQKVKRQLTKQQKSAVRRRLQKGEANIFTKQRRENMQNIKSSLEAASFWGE
Chain of Vascular endothelial growth factor receptor 1 (Homo sapiens) (P17948 whole entry): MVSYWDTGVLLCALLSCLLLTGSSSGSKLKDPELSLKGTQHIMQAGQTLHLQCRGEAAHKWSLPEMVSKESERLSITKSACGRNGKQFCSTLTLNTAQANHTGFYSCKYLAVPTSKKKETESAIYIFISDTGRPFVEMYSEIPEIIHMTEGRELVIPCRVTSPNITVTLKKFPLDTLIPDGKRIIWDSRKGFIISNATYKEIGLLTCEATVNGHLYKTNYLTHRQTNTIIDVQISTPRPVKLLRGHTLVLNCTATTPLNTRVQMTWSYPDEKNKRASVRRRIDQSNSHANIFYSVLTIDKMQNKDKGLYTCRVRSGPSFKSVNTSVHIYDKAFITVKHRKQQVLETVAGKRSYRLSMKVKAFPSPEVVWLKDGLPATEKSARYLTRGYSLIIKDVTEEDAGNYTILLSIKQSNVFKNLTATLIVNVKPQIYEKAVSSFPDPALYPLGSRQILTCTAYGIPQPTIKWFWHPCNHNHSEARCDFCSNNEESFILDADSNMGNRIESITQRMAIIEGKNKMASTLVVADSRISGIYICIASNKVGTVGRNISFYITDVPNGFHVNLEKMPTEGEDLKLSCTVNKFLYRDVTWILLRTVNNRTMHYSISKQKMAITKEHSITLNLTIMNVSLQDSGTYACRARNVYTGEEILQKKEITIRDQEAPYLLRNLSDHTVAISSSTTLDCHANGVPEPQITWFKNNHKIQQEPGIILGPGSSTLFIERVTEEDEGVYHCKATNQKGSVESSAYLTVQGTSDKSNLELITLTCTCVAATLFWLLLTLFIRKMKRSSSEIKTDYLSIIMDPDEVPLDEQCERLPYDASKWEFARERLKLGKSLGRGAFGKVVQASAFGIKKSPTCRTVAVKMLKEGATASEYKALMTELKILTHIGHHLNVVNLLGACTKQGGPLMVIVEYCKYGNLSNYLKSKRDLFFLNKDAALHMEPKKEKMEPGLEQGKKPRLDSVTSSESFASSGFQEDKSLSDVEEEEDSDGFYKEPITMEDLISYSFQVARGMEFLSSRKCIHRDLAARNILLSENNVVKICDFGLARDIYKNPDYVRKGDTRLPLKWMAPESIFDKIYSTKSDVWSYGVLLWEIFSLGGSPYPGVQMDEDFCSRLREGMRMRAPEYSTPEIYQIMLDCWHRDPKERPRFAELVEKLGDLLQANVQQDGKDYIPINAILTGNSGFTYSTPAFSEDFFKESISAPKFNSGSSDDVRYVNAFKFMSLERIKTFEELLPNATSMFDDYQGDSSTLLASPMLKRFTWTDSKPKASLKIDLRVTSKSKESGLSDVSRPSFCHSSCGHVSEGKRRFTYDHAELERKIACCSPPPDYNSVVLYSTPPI

## O=C1NCCc2ccc(cc2)Nc2nccc(n2)Nc2cc1[nH]n2
[1]
  Activity: 27%
[2]
  Activity: 8.3%
[3]
  IC50: 2.3 µM
[4]
  inhibition: 36%
[5]
  IC50: 34 µM
[6]
  inhibition: 48%
[7]
  inhibition: 25%
[8]
  ΔTm: 3.2 °C
[9]
  ΔTm: 8.4 °C
[10]
  IC50: 0.506 µM
